According to ChEMBL document CHEMBL3608245, “Boronic acid-containing aminopyridine- and aminopyrimidinecarboxamide CXCR1/2 antagonists: Optimization of aqueous solubility and oral bioavailability” (Bioorg Med Chem Lett, 2015):
Converted amounts (≈) assume the structure as drawn. The source made the active and inactive calls. No cut-off for these calls is given here.

Key:
[1] = target: T1, C-X-C chemokine receptor type 1 (Homo sapiens, UniProt P25024); experiment: Antagonist activity at CXCR1 (unknown origin) transfected in RBL cells assessed as inhibition of IL-8-mediated intracellular calcium release preincubated for 30 mins followed by IL-8 addition by FLUO-4AM-based fluorescent microplate reader analysis; format: functional, cell-based
T1 sequence (P25024 whole entry): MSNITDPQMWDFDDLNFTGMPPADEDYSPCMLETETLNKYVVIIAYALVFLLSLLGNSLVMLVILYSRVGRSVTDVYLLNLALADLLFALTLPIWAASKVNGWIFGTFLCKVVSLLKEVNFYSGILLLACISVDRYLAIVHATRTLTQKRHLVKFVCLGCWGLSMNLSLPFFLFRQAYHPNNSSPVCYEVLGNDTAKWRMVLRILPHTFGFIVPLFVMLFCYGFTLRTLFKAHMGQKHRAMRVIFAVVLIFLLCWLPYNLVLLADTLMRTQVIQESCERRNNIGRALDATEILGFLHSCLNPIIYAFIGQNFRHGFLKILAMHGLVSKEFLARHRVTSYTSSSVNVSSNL
Procedure, shortened: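 RBL cells stably expressing CXCR1 were preincubated 30 min with compound, then stimulated with IL8. Intracellular calcium release read by FLUO-4AM fluorescence on a microplate reader. IC50 from triplicate experiments, mean ± SE.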

[2] = target: T2, C-X-C chemokine receptor type 2 (Homo sapiens, UniProt P25025); experiment: Antagonist activity at CXCR2 (unknown origin) transfected in RBL cells assessed as inhibition of IL-8-mediated intracellular calcium release preincubated for 30 mins followed by IL-8 addition by FLUO-4AM-based fluorescent microplate reader analysis; format: functional, cell-based
T2 sequence (P25025 whole entry): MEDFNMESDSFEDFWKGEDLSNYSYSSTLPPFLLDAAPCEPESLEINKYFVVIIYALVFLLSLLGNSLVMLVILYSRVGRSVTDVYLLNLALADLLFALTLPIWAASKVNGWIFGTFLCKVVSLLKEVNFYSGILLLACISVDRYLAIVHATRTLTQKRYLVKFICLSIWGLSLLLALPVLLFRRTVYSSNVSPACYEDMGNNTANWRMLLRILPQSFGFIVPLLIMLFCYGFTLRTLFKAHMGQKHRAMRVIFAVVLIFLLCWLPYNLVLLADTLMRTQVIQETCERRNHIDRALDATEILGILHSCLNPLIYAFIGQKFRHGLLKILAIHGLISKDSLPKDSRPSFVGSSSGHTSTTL

[3] = target: T3, Interleukin-8 receptors, CXCR1/CXCR2 (Homo sapiens, UniProt P25025+P25024); experiment: Antagonist activity at CXCR1/CXCR2 in isolated human PMN assessed as inhibition of IL-8-mediated intracellular calcium flux; format: functional, cell-based
T3 sequence (P25025 whole entry): T2 sequence (P25025 whole entry)
T3 sequence (P25024 whole entry): T1 sequence (P25024 whole entry)
Procedure, shortened: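 Isolated human neutrophils (PMNs); inhibition of calcium flux with IL8 as agonist; IC50 reported as mean ± SE from triplicate experiments.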

[4] = Metabolic stability in human plasma assessed as compound remaining at 1 uM measured at 1 hr by LC-MS/MS analysis; format: ADME, cell-free; settings: read-out: Stability
Procedure, shortened: (§1)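 Compound at 1 µM was incubated in human plasma at 37°C for up to 24 h. Samples were taken at 0, 1, 4 and 24 h and analysed by LC-MS/MS, with results reported as % remaining.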

[5] = Metabolic stability in human plasma assessed as compound remaining at 1 uM measured at 4 hrs by LC-MS/MS analysis; format: ADME, cell-free; settings: read-out: Stability; procedure, shortened: as §1
[6] = Metabolic stability in human plasma assessed as compound remaining at 1 uM measured at 24 hrs by LC-MS/MS analysis; format: ADME, cell-free; settings: read-out: Stability; procedure, shortened: as §1
[7] = Solubility of the compound in 0.1 N HCl; format: physicochemical; settings: buffer
Plasma = experiment: Metabolic stability in rat plasma; format: ADME, cell-free
Rattus norvegicus [8] = experiment: AUC in rat at 1 mg/kg, iv by LC-MS/MS analysis; format: ADME, organism-based; settings: in vivo
Procedure, shortened: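 Rats dosed intravenously at 1 mg/kg in DPS vehicle (dimethylacetamide/PEG400/0.9% saline 40:40:20). Plasma concentrations measured by LC-MS/MS against a calibration curve of test compound spiked in rat plasma, run alongside the samples; AUC given in μmol·hr/L.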

Rattus norvegicus [9] = experiment: AUC in rat at 1 mg/kg, po by LC-MS/MS analysis; format: ADME, organism-based; settings: in vivo
[10] = Oral bioavailability in rat at 1 mg/kg by LC-MS/MS analysis; format: ADME, organism-based; settings: in vivo
Procedure, shortened: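 Rats were dosed at 1 mg/kg both intravenously (vehicle dimethylacetamide/PEG400/0.9% saline 40:40:20) and by oral gavage (vehicle 0.1 N HCl or Labrasol, depending on compound). Plasma levels were measured by LC-MS/MS against a calibration curve of compound spiked into rat plasma, run alongside the samples. Oral and IV AUC are reported in μmol·hr/L.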

Rattus norvegicus [11] = experiment: Antiinflammatory activity in Sprague-Dawley rat ozone model of pulmonary inflammation assessed as reduction in neutrophil influx at 1 mg/kg, iv after 24 hrs by Wright-Giemsa staining assay; format: functional, organism-based
Procedure, shortened: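 Sprague-Dawley rats, n = 4 per cohort, received a single iv dose at t = 0 in DMA/PEG400/0.9% saline (40:40:20). Vehicle groups were kept in air (negative) or 1 ppm ozone (positive), and treated groups in ozone, each for 4 h. At 24 h the rats were sacrificed and BALF was collected. Cells were spun down, Wright-Giemsa stained and neutrophils counted.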

Structure (SMILES)	IC50 [1]	IC50 [2]	also measured
NCCN(Cc1ccc(B(O)O)cn1)c1ncc(C(=O)Nc2ccc(F)cc2)cn1	> 5000 nM	> 5000 nM	
CN(Cc1ccc(B(O)O)cn1)c1ccc(C(=O)Nc2ccc(F)cc2)cn1	1700 nM	81 nM	
O=C(Nc1ccc(F)cc1)c1cnc(N(Cc2ccc(B(O)O)cn2)Cc2ccco2)nc1	444 nM	655 nM	
O=C(Nc1ccc(F)cc1)c1ccc(N(Cc2ccc(B(O)O)cn2)CC2CCOCC2)nc1	> 5000 nM	2300 nM	
CN(Cc1ccc(B(O)O)cc1)c1ncc(C(=O)Nc2ccc(F)cc2)cn1	681 nM	121 nM	
O=C(Nc1ccc(F)cc1)c1cnc(N(Cc2ccccn2)Cc2ccc(B(O)O)cn2)nc1	2050 nM	4310 nM	
O=C(Nc1ccc(F)cc1)c1cnc(N(Cc2ccccc2)Cc2ccc(B(O)O)cn2)nc1	7 nM	4 nM	IC50 [3]: 185 nM; remaining at 1 h, 1 µM [4]: 90%; remaining at 4 h, 1 µM [5]: 71%; remaining at 24 h, 1 µM [6]: 62%; solubility [7]: 500 µg/mL (≈ 1090 µM); Stability (Plasma): Stable; AUC (Rattus norvegicus [8]): 4.37 µM·h; AUC (Rattus norvegicus [9]): 1.15 µM·h; bioavailability [10]: 24%; Activity (Rattus norvegicus [11]): Active
O=C(Nc1ccc(F)cc1)c1cnc(NCc2cccc(B(O)O)c2)nc1	1340 nM	918 nM	
CN(Cc1ccccc1B(O)O)c1ccc(C(=O)Nc2ccc(F)cc2)cn1	> 5000 nM	> 5000 nM	
O=C(Nc1ccc(F)cc1)c1ccc(NCc2ccc(B(O)O)cc2)nc1	4300 nM	2200 nM	
O=C(O)CN(Cc1ccc(B(O)O)cn1)c1ncc(C(=O)Nc2ccc(F)cc2)cn1	> 5000 nM	> 5000 nM	
O=C(Nc1ccc(F)cc1)c1ccc(NCc2cccc(B(O)O)c2)nc1	611 nM	733 nM	
CN(Cc1cccc(B(O)O)c1)c1ccc(C(=O)Nc2ccc(F)cc2)cn1	4100 nM	410 nM	
CN(Cc1ccc(B(O)O)cn1)c1ncc(C(=O)Nc2ccc(F)cc2)cn1	1700 nM	933 nM	
CN(Cc1ccccc1B(O)O)c1ncc(C(=O)Nc2ccc(F)cc2)cn1	> 5000 nM	> 5000 nM	
O=C(Nc1ccc(F)cc1)c1cnc(NCc2ccc(B(O)O)cc2)nc1	1700 nM	2600 nM	
O=C(Nc1ccc(F)cc1)c1ccc(N(Cc2ccccc2)Cc2ccc(B(O)O)cn2)nc1	326 nM	298 nM	
O=C(Nc1ccc(F)cc1)c1ccc(N(Cc2ccc(B(O)O)cn2)Cc2ccco2)nc1	3.3 nM	21 nM	
O=C(Nc1ccc(F)cc1)c1ccc(SCc2cc(OC(F)(F)F)ccc2B(O)O)nc1			remaining at 1 h, 1 µM [4]: 62%; remaining at 4 h, 1 µM [5]: 34%; remaining at 24 h, 1 µM [6]: 2%; solubility [7]: Insoluble; Stability (Plasma): Stable; AUC (Rattus norvegicus [9]; BLD = below limit of detection): BLD; Activity (Rattus norvegicus [11]): Active
CN(Cc1cccc(B(O)O)c1)c1ncc(C(=O)Nc2ccc(F)cc2)cn1	2500 nM	2500 nM	
O=C(Nc1ccc(F)cc1)c1ccc(N(Cc2ccccn2)Cc2ccc(B(O)O)cn2)nc1	> 5000 nM	4850 nM	
O=C(Nc1ccc(F)cc1)c1ccc(NCc2ccccc2B(O)O)nc1	> 5000 nM	> 5000 nM	
CN(Cc1ccc(B(O)O)cc1)c1ccc(C(=O)Nc2ccc(F)cc2)cn1	1400 nM	1100 nM	
